# Results reported in ChEMBL document CHEMBL4340513, “Dual-targeting Rutaecarpine-NO donor hybrids as novel anti-hypertensive agents by promoting release of CGRP” (Eur J Med Chem, 2019).
# Active and inactive are the calls of the source. The rule behind the calls is not given here.
# Key:
# Aorta [1] = experiment: Vasodilating activity in Sprague-Dawley rat aortic rings assessed as reduction in phenylephrine-induced contractions in presence of L-cysteine and TRPA1 antagonist HC030031; format: functional, tissue-based
# Method in brief: (§1)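 SD rat aortic rings were prepared as for the standard ring assay and randomly grouped. They were preincubated 10 min with L-cysteine (1 µM final) alone or with HC030031 (10 µM), capsazepine (10 µM), both, or CGRP(8-37) (10 µM, in water), all final. Phenylephrine contraction (2 µM final) preceded a cumulative concentration–response curve at 10^-9–10^-6 M final. Mean, n = 5.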
# Aorta [2] = experiment: Vasodilating activity in Sprague-Dawley rat aortic rings assessed as reduction in phenylephrine-induced contractions; format: functional, tissue-based
# Method in brief: (§2)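 Thoracic aorta rings (4 mm) from male SD rats (250-300 g, chloral hydrate anesthesia), cleaned of fat and connective tissue and held at 2 g resting force in Krebs' solution. After KCl response, washout and 30 min re-equilibration, rings got L-cysteine (1 µM final, 10 min), then phenylephrine contraction (2 µM final). Cumulative concentration–response curve at 10^-9–10^-6 M final gave EC50. DMSO ≤0.1%.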
# Rattus norvegicus [3] = experiment: Increase in CGRP level in Sprague-Dawley rat blood at 20 to 40 mg/kg, ip by ELISA; format: functional, organism-based
# Method in brief: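 Rat serum CGRP was quantified with a commercial CGRP ELISA kit per the manufacturer. Optical density was read at 450 nm and concentrations were expressed as pg/mL.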
# Rattus norvegicus [4] = experiment: Antihypertensive activity in carotid cannulated Sprague-Dawley rat assessed as reduction in diastolic arterial pressure at 20 to 40 mg/kg, ip measured within 2 hrs relative to rutaecarpine; format: functional, organism-based
# Method in brief: (§3)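 Male SD rats (250-300 g) under sodium pentobarbital (40 mg/kg, 10 mg/kg supplements), kept at 37°C and tracheotomized. The right carotid artery was cannulated to a pressure transducer. Once pressure was stable, compounds suspended in sodium carboxymethyl cellulose were given i.p. at 20 or 40 mg/kg. Arterial pressure was recorded continuously for 2 h to derive its decrease.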
# Aorta [5] = experiment: Vasodilating activity in Sprague-Dawley rat aortic rings assessed as reduction in phenylephrine-induced contractions relative to control; format: functional; method in brief: as §2
# Aorta [6] = experiment: Vasodilating activity in Sprague-Dawley rat aortic rings assessed as reduction in phenylephrine-induced contractions in presence of L-cysteine and CGRP receptor antagonist CGRP(8 to 37); format: functional, tissue-based; method in brief: as §1
# Rattus norvegicus [7] = experiment: Antihypertensive activity in carotid cannulated Sprague-Dawley rat assessed as reduction in systolic arterial pressure at 20 to 40 mg/kg, ip measured within 2 hrs relative to rutaecarpine; format: functional, organism-based; method in brief: as §3
# Aorta [8] = experiment: Vasodilating activity in Sprague-Dawley rat aortic rings assessed as reduction in phenylephrine-induced contractions in presence of L-cysteine and TRPV1 antagonist capsazepine; format: functional, tissue-based; method in brief: as §1
# Aorta [9] = experiment: Vasodilating activity in Sprague-Dawley rat aortic rings assessed as reduction in phenylephrine-induced contractions at 1:1 ratio of test compound to furoxan relative to control; format: functional
# Aorta [10] = experiment: Vasodilating activity in Sprague-Dawley rat aortic rings assessed as reduction in phenylephrine-induced contractions at 1:1 ratio of test compound to furoxan; format: functional, tissue-based
EC50 (Aorta [2]),SMILES,Emax (Aorta [5]),also measured
13.1 nM,O=c1c2cc(OCc3c(-c4ccccc4)no[n+]3[O-])ccc2nc2n1CCc1c-2[nH]c2ccccc12,85.2%,Activity (Aorta [1]): inactive; Activity (Rattus norvegicus [3]): inactive; Activity (Rattus norvegicus [4]): Active; Activity (Aorta [6]): inactive; Activity (Rattus norvegicus [7]): Active; Activity (Aorta [8]): inactive
158 nM,O=c1c2cc(OCCOCCOCCNCc3c(-c4cccc(F)c4)no[n+]3[O-])ccc2nc2n1CCc1c-2[nH]c2ccccc12,77.3%,–
112 nM,O=c1c2ccccc2nc2n1CCc1c-2[nH]c2ccc(OCCOCCOCCNCc3c(-c4ccccc4)no[n+]3[O-])cc12,64.2%,–
1410 nM,O=c1c2cc(OCCOCCOCCNCc3c(-c4cccc5ccccc45)no[n+]3[O-])ccc2nc2n1CCc1c-2[nH]c2ccccc12,45.3%,–
2590 nM,CC(C)c1ccc(-c2no[n+]([O-])c2CNCCOCCOCCOc2ccc3nc4n(c(=O)c3c2)CCc2c-4[nH]c3ccccc23)cc1,40.9%,–
30.7 nM,O=c1c2cc(OCCOCCOCCNCc3c(-c4ccsc4)no[n+]3[O-])ccc2nc2n1CCc1c-2[nH]c2ccccc12,73.6%,–
22500 nM,O=c1c2cc(OCCOCCOCCNCc3c(-c4ccoc4)no[n+]3[O-])ccc2nc2n1CCc1c-2[nH]c2ccccc12,30.6%,–
15.2 nM,O=c1c2cc(OCCOCCNCc3c(-c4ccccc4)no[n+]3[O-])ccc2nc2n1CCc1c-2[nH]c2ccccc12,81.4%,–
116 nM,CCOc1ccccc1-c1no[n+]([O-])c1CNCCOCCOCCOc1ccc2nc3n(c(=O)c2c1)CCc1c-3[nH]c2ccccc12,69.9%,–
156 nM,O=c1c2ccccc2nc2n1CCc1c-2[nH]c2ccccc12 [RUTAECARPINE],66.3%,Activity (Rattus norvegicus [3]): inactive; Emax (Aorta [9]): 75.3%; EC50 (Aorta [10]): 29.7 nM
2040 nM,O=c1c2ccccc2nc2n1CCc1c-2n(CCOCCOCCNCc2c(-c3ccccc3)no[n+]2[O-])c2ccccc12,43.2%,–
774 nM,O=c1c2cc(OCCOCCOCCNCc3c(-c4ccccc4)no[n+]3[O-])ccc2nc2n1CCc1c-2[nH]c2ccccc12,54.6%,–
